From ChEMBL document CHEMBL1156470, “Inhibition of the activation of multiple serine proteases with a cathepsin C inhibitor requires sustained exposure to prevent pro-enzyme processing” (J Biol Chem, 2007)
Activity calls are given as the source filed them. The rule behind the calls is not given here.

How the values were obtained:
Myeloblastin [1] = molecular target: T1, Myeloblastin (Mus musculus, UniProt Q61096); assay: Inhibition of proteinase-3 activation in beta-estradiol differentiated mouse EcoM-G cells after 24 hrs; format: cell-based
T1 sequence (Q61096 whole entry): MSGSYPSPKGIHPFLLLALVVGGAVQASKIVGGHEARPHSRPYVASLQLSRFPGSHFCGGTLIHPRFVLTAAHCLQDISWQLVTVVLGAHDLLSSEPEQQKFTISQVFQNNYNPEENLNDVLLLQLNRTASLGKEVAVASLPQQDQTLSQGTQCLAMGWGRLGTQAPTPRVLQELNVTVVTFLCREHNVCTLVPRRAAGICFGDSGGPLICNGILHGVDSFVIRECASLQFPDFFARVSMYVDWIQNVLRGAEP
Outline: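 EcoM-G cells (cultures <3 months old) washed and seeded at 0.5×10^6 cells/ml without β-estradiol. After 24 h, compound added in Me₂SO (final 0.5%), then cells differentiated a further 24 h, harvested and lysed. NE assayed with 400 μM MeOSuc-AAPV-AMC, CG with 1 mM Suc-AAPF-pNA (405 nm, 5 min), Pr-3 with 10 μM internally quenched substrate (ex 328/em 393 nm), all from the same lysates. IC50 from four-parameter Hill fit.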

[2] = molecular target: T2, Neutrophil elastase (Homo sapiens) (UniProt P08246); conditions: U-937, 1 uM
T2 sequence (whole entry): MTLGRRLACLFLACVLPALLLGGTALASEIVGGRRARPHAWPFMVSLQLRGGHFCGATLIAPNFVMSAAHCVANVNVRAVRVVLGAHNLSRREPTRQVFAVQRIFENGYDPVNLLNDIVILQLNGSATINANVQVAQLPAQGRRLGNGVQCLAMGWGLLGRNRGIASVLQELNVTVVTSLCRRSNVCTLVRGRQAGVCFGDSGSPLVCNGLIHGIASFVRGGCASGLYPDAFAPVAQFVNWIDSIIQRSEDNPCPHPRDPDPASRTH

[3] = molecular target: T3, Cathepsin G (Mus musculus) (UniProt P28293); assay: Inhibition of cathepsin G activity in beta-estradiol differentiated mouse EcoM-G cells at 10 uM after 3 days in the absence of estradiol; format: cell-based
T3 sequence (whole entry): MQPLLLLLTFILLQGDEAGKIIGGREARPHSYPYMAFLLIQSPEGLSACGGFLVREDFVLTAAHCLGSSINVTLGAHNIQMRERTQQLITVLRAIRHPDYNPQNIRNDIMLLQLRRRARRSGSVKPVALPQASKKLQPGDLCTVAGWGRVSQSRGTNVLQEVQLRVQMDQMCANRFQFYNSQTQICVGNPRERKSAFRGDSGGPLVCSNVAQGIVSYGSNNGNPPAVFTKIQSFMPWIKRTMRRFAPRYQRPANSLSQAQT
Outline: (§1)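 EcoM-G cells seeded without β-estradiol to differentiate. 10 μM compound or vehicle added 24 h after estrogen removal, and aliquots taken over time up to 3 days. CG activity in extracts measured with 1 mM Suc-Ala-Ala-Pro-Phe-pNA, absorbance at 405 nm over 5 min, in 100 mM Tris pH 7.5, 1 M NaCl.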

Myeloblastin [4] = molecular target: T4, Myeloblastin (Homo sapiens, UniProt P24158); assay: Inhibition of proteinase-3 in human U937 cells; format: cell-based, U-937
T4 sequence (P24158 whole entry): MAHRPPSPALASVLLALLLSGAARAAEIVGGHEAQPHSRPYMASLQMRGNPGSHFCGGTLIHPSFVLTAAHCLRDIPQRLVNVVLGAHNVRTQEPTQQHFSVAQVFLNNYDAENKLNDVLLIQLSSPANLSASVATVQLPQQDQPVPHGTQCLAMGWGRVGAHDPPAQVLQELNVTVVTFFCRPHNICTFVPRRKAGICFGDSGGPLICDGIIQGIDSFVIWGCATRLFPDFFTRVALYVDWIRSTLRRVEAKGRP

[5] = molecular target: T3, Cathepsin G (Mus musculus); assay: Inhibition of cathepsin G activity in beta-estradiol differentiated mouse EcoM-G cells at 10 uM after 24 hrs in the absence of estradiol; format: cell-based; outline: as §1
[6] = molecular target: T5, Neutrophil elastase (Mus musculus) (UniProt Q3UP87); conditions: EcoM-G, 1 uM
T5 sequence (whole entry): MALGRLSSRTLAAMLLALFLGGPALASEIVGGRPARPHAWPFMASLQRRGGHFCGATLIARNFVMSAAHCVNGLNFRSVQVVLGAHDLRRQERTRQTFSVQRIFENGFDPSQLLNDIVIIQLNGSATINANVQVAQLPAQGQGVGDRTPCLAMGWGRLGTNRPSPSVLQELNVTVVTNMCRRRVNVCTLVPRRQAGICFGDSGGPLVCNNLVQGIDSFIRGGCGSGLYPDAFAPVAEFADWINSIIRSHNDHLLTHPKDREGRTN

Procathepsin L = Procathepsin L (Homo sapiens, UniProt P07711); assay: Inhibition of human recombinant cathepsin L after 10 mins
Chain of Procathepsin L (P07711 whole entry): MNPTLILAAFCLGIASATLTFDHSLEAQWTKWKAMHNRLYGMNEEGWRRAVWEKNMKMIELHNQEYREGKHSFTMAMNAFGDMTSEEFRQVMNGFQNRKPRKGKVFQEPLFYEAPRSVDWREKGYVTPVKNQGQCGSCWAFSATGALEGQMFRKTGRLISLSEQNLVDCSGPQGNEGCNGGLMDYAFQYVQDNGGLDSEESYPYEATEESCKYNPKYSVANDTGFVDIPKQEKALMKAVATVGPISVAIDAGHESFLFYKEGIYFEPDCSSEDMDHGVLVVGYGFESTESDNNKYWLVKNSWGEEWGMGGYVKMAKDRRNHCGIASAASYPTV

U-937 (Homo sapiens) = assay: Effect on neutrophil elastase protein expression in human U937 cells at 30 uM after 7 days by Western blot
Cathepsin S = Cathepsin S (Homo sapiens, UniProt P25774); assay: Inhibition of human recombinant cathepsin S after 10 mins
Chain of Cathepsin S (P25774 whole entry): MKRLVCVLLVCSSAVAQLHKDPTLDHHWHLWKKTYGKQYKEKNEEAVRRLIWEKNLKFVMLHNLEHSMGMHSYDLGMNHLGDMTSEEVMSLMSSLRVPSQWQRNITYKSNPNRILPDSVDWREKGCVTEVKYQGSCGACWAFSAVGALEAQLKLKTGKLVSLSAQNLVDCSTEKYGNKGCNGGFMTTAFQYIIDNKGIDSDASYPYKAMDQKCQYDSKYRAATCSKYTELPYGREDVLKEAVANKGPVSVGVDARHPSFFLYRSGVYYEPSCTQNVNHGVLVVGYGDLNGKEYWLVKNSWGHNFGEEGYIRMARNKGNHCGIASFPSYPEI

U-937 = assay: Cytotoxicity against human U937 cells at 30 uM after 72 hrs annexin-V propidium iodide method; format: functional
Outline: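 U937 plated at 0.4×10^6 cells/ml, compound in Me₂SO (final 0.5%). Cells harvested and re-seeded every 24 h in medium with freshly added inhibitor, for 72 h. Viability by annexin V-FITC/propidium iodide two-colour flow cytometry; cells negative for both stains counted viable.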

N#C[C@@]1(NC(=O)[C@@H](N)Cc2cccs2)C[C@@H]1c1ccccc1.O=C(O)C(F)(F)F
IC50 (Myeloblastin [1]): 0.14 µM | inhibition [2]: > 90% | Activity [3]: Active | IC50 (Myeloblastin [4]): > 50 µM | Activity [5]: Active | inhibition [6]: > 90% | IC50 (Procathepsin L): 5.4 µM | Activity (U-937 (Homo sapiens)): inactive | IC50 (Cathepsin S): 5.9 µM | Activity (U-937): 100%
